Results as given in ChEMBL document CHEMBL4411332, “Deciphering the Role of Intramolecular Networking in Cholic Acid-Peptide Conjugates on the Lipopolysaccharide Surface in Combating Gram-Negative Bacterial Infections” (J Med Chem, 2019).
Active and inactive are the calls of the source.

Legend:
Escherichia coli [1] = experiment: Antibacterial activity against Escherichia coli by broth dilution assay; assay type: functional
Method in brief: (§1)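 MIC99 by broth-dilution assay; antibacterial and culture details are in the Supporting Information.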

Klebsiella pneumoniae [2] = experiment: Antibacterial activity against Klebsiella pneumoniae by broth dilution assay; assay type: functional; method in brief: as §1
Acinetobacter baumannii [3] = experiment: Antibacterial activity against Acinetobacter baumannii by broth dilution assay; assay type: functional; method in brief: as §1
[4] = Binding affinity to DPH-doped model gram negative bacterial membrane (LPS/DPPE/DMPG lipids) assessed as increase in membrane fluidity by fluorescence anisotrophy
Method in brief: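 Vesicles of LPS, DPPE and DMPG doped with DPH were incubated with compound, and the change in DPH fluorescence anisotropy was recorded. Mean ± SD of three replicates, unpaired two-tailed t-test.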

Lipopolysaccharide (LPS) [5] = experiment: Displacement of dansyl-polymyxin B from LPS of bacterial cell membrane by fluorescence spectrophotometry; conditions: Bacteria
Method in brief: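 Dansyl-polymyxin B–LPS complexes titrated with compound; rise in dansyl fluorescence from displacement measured. Mean ± SD of three replicates, unpaired two-tailed t-test.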

Lipopolysaccharide (LPS) [6] = experiment: Binding affinity to bacterial LPS by BODIPY-LPS based fluorescence assay; conditions: Bacteria
Method in brief: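 BODIPY-conjugated LPS aggregates titrated with compound; fluorescence increase from aggregate disintegration recorded. Mean ± SD of three replicates, unpaired two-tailed t-test.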

Cell membrane [7] = experiment: Binding affinity to bacterial cell membrane assessed as Ka1 by SPR assay; assay type: cell membranes; conditions: Bacteria
Method in brief: (§2)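 Surface plasmon resonance of compound binding to bacterial membranes. K1, K2 and overall KA were calculated from the sensorgrams. Average of three replicates.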

Cell membrane [8] = experiment: Binding affinity to bacterial cell membrane assessed as Kd1 by SPR assay; assay type: cell membranes; conditions: Bacteria; method in brief: as §2
Cell membrane [9] = experiment: Binding affinity to bacterial cell membrane assessed as K1 by SPR assay; assay type: cell membranes; conditions: Bacteria; method in brief: as §2
Cell membrane [10] = experiment: Binding affinity to bacterial cell membrane assessed as Kd2 by SPR assay; assay type: cell membranes; conditions: Bacteria; method in brief: as §2
Cell membrane [11] = experiment: Binding affinity to bacterial cell membrane assessed as K2 by SPR assay; assay type: cell membranes; conditions: Bacteria; method in brief: as §2
Cell membrane [12] = experiment: Binding affinity to bacterial cell membrane assessed as KA by SPR assay; assay type: cell membranes; conditions: Bacteria; method in brief: as §2
Escherichia coli [13] = experiment: Induction of membrane permeabilization in Escherichia coli at 8 uM after 40 mins by NPN-fluorescence based assay; assay type: organism-based; conditions: Cell membrane
Method in brief: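 NPN-stained E. coli incubated with compound at 8 µM; outer-membrane permeabilization followed as NPN fluorescence over time. Average of three replicates.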

Escherichia coli [14] = experiment: Induction of membrane permeabilization in Escherichia coli at 8 uM after 30 mins DiSC2-fluorescence based assay; assay type: organism-based; conditions: Cell membrane
Method in brief: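 DiSC2(5)-loaded E. coli treated at 8 µM; depolarization-driven fluorescence increase followed over time. Average of three replicates.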

Escherichia coli [15] = experiment: Induction of membrane permeabilization in Escherichia coli at 32 uM by propidium iodide uptake based FACS analysis; assay type: organism-based; conditions: Cell membrane
Method in brief: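 E. coli treated at 32 µM, PI-stained, and PI-positive cells counted by flow cytometry. Mean ± SD of four replicates, unpaired two-tailed t-test.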

Escherichia coli [16] = experiment: Induction of membrane permeabilization in Escherichia coli in presence of 1.9 to 1000 ug/ml LPS by propidium iodide uptake based FACS analysis; assay type: organism-based; conditions: Cell membrane
Method in brief: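 E. coli was treated with compound in the presence of graded LPS and stained with propidium iodide. The percentage of PI-positive cells was measured by flow cytometry.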

Escherichia coli [17] = experiment: Bactericidal activity against Escherichia coli assessed as reduction in colony forming units at 1 times MIC99 concentration after 6 hrs by fluorescent based time-kill assay; assay type: functional, organism-based
Escherichia coli [18] = experiment: Bactericidal activity against stationary form of Escherichia coli assessed as reduction in colony forming units by fluorescent based time-kill assay; assay type: functional, organism-based
Escherichia coli [19] = experiment: Bactericidal activity against persistent form of Escherichia coli assessed as reduction in colony forming units by fluorescent based time-kill assay; assay type: functional, organism-based
Escherichia coli [20] = experiment: Antibiofilm activity against Escherichia coli assessed as reduction in colony forming units after 24 hrs by crystal violet-based assay; assay type: functional, organism-based
Escherichia coli [21] = experiment: Antibiofilm activity against Escherichia coli assessed as reduction in colony forming units at 64 uM after 24 hrs by crystal violet-based assay relative to control; assay type: functional
Escherichia coli [22] = experiment: Antibiofilm activity against Escherichia coli assessed as reduction in biomass levels at 64 uM after 24 hrs by crystal violet-based assay relative to control; assay type: functional; parameters: scale not given: the % may be the effect or the level left
Method in brief: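 Pre-formed E. coli biofilms treated 24 h with varying doses; biomass quantified by crystal violet staining relative to untreated. Mean ± SD of three replicates, unpaired two-tailed t-test.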

Escherichia coli [23] = experiment: Antibiofilm activity against Escherichia coli assessed as reduction in biomass levels after 24 hrs by SYT09-propidium iodide based confocal microscopy; assay type: functional, organism-based
Method in brief: (§3)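 Treated E. coli biofilms stained with SYTO9 (all cells) and PI (dead cells) and imaged by confocal laser scanning microscopy. Biofilm thickness quantified against untreated. Mean ± SD of three replicates, unpaired two-tailed t-test.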

Escherichia coli [24] = experiment: Antibacterial activity against Escherichia coli isolate 6/23 infected in wound areas of BALB/c mouse assessed as reduction in colony forming units at 40 mg/kg dosed thrice daily for 4 days starting 6 hrs post infection and measured on day 5; assay type: functional, organism-based
Escherichia coli [25] = experiment: Antibacterial activity against Escherichia coli XEN 14 infected in wound areas of BALB/C mouse assessed as reduction in bacterial load at 40 mg/kg administered thrice daily for 4 days starting 6 hrs post infection and measured on day 5 by bioluminescence imaging analysis; assay type: functional, organism-based
Escherichia coli [26] = experiment: Antibacterial activity against Escherichia coli isolate 9/44 by broth dilution assay; assay type: functional
Escherichia coli [27] = experiment: Antibacterial activity against Escherichia coli isolate 9/203 by broth dilution assay; assay type: functional
Escherichia coli [28] = experiment: Antibacterial activity against Escherichia coli isolate 6/23 by broth dilution assay; assay type: functional
Escherichia coli [29] = experiment: Antibacterial activity against Escherichia coli isolate 6/27 by broth dilution assay; assay type: functional
Escherichia coli [30] = experiment: Antibacterial activity against Escherichia coli isolate 6/38 by broth dilution assay; assay type: functional
Acinetobacter baumannii [31] = experiment: Antibacterial activity against Acinetobacter baumannii isolate 4/307 by broth dilution assay; assay type: functional
Acinetobacter baumannii [32] = experiment: Antibacterial activity against Acinetobacter baumannii isolate 1/303 by broth dilution assay; assay type: functional
Acinetobacter baumannii [33] = experiment: Antibacterial activity against Acinetobacter baumannii isolate 5/321 by broth dilution assay; assay type: functional
Acinetobacter baumannii [34] = experiment: Antibacterial activity against Acinetobacter baumannii isolate 4/202 by broth dilution assay; assay type: functional
Acinetobacter baumannii [35] = experiment: Antibacterial activity against Acinetobacter baumannii isolate 5/412 by broth dilution assay; assay type: functional
Klebsiella pneumoniae [36] = experiment: Antibacterial activity against Klebsiella pneumoniae isolate 8/407 by broth dilution assay; assay type: functional
Klebsiella pneumoniae [37] = experiment: Antibacterial activity against Klebsiella pneumoniae isolate 8/307 by broth dilution assay; assay type: functional
Klebsiella pneumoniae [38] = experiment: Antibacterial activity against Klebsiella pneumoniae isolate 7/47 by broth dilution assay; assay type: functional
Klebsiella pneumoniae [39] = experiment: Antibacterial activity against Klebsiella pneumoniae isolate 12823 by broth dilution assay; assay type: functional
[40] = Selectivity index, ratio of HC50 for human RBC to MIC99 for Escherichia coli; assay type: toxicity; conditions: human red blood cells (RBC), read-out: Selectivity Index
[41] = Selectivity index, ratio of IC50 for human A549 cells to MIC99 for Escherichia coli; assay type: toxicity; conditions: read-out: Selectivity Index
[42] = Critical micellar concentration of the compound; assay type: physicochemical
Escherichia coli [43] = experiment: Induction of membrane permeabilization in Escherichia coli by SYTO9-PI staining based fluorescence microscopy; assay type: organism-based; conditions: Cell membrane
Escherichia coli [44] = experiment: Induction of cell morphology changes in Escherichia coli at 8 uM by TEM assay; assay type: functional, organism-based
Method in brief: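 E. coli treated at 8 µM, sampled at different times and imaged by transmission electron microscopy beside untreated cells.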

Escherichia coli [45] = experiment: Antimicrobial activity against compound-pre-treated Escherichia coli by broth dilution assay based drug resistance development assay; assay type: functional, organism-based
Method in brief: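 E. coli pre-treated with compound, then MIC₉₉ redetermined by broth-dilution assay in four replicates; reported as fold change in MIC₉₉ relative to starting value to assess resistance development.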

Escherichia coli [46] = experiment: Ratio of antimicrobial activity against Escherichia coli using 10^12 CFU/ml bacterial inoculum by broth dilution assay to antimicrobial activity against Escherichia coli by broth dilution assay; assay type: functional
Method in brief: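 MIC99 against E. coli was measured by broth dilution at a range of inoculum densities up to 10¹² CFU/mL, in four replicates. Results were expressed as fold change in MIC99 relative to the standard inoculum.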

Escherichia coli [47] = experiment: Antibiofilm activity against Escherichia coli after 24 hrs by propidium iodide uptake based FACS analysis; assay type: functional, organism-based
Escherichia coli [48] = experiment: Antibiofilm activity against Escherichia coli assessed as biofilm thickness after 24 hrs (reference value: >8 micrometer); assay type: functional; method in brief: as §3
Escherichia coli [49] = experiment: Induction of cell membrane disruption in Escherichia coli assessed as pore network disruption by SEM assay; assay type: functional, organism-based
Escherichia coli [50] = experiment: Induction of cell membrane disruption in Escherichia coli assessed as extracellular architecture disruption by SEM assay; assay type: functional, organism-based
Escherichia coli [51] = experiment: Antibiofilm activity against Escherichia coli isolate 6/23 exposed to compound-coated catheters assessed as reduction in colony forming units incubated for 3 days; assay type: functional, organism-based
Escherichia coli [52] = experiment: Antibiofilm activity against Escherichia coli isolate 6/23 infected in BALB/c mouse implanted subcutaneously with compound treated catheters followed by infection at incision site; assay type: functional, organism-based
Escherichia coli [53] = experiment: Bactericidal activity against Escherichia coli assessed as reduction in colony forming units at 4 times MIC99 concentration after 90 mins by fluorescent based time-kill assay

CC(C)C[C@H](N)C(=O)NCC(=O)O[C@@H]1CC[C@@]2(C)[C@@H](C1)C[C@@H](OC(=O)CNC(=O)[C@@H](N)CC(C)C)[C@@H]1[C@@H]2C[C@H](OC(=O)CNC(=O)[C@@H](N)CC(C)C)[C@]2(C)[C@@H]([C@H](C)CCC(=O)OCc3ccccc3)CC[C@@H]12
8 to 128 µM: MIC99 (Escherichia coli [1])

CC(C)[C@H](N)C(=O)NCC(=O)O[C@@H]1CC[C@@]2(C)[C@@H](C1)C[C@@H](OC(=O)CNC(=O)[C@@H](N)C(C)C)[C@@H]1[C@@H]2C[C@H](OC(=O)CNC(=O)[C@@H](N)C(C)C)[C@]2(C)[C@@H]([C@H](C)CCC(=O)OCc3ccccc3)CC[C@@H]12.Cl.Cl.Cl
90%: Activity (Escherichia coli [22])
8: log(activity) (Escherichia coli [21])
active: Activity [4] | inhibition (Lipopolysaccharide (LPS) [5]) | Activity (Lipopolysaccharide (LPS) [6]) | Activity (Escherichia coli [13]) | Activity (Escherichia coli [14]) | Activity (Escherichia coli [15]) | Activity (Escherichia coli [18]) | Activity (Escherichia coli [19]) | Activity (Escherichia coli [20]) Dose-dependent effect | Activity (Escherichia coli [23]) | Activity (Escherichia coli [24]) | Activity (Escherichia coli [25]) | Activity (Escherichia coli [43]) | Activity (Escherichia coli [44]) | Activity (Escherichia coli [45]) | Activity (Escherichia coli [47]) | Activity (Escherichia coli [49]) | Activity (Escherichia coli [50]) | Activity (Escherichia coli [51]) | Activity (Escherichia coli [52]) | Activity (Escherichia coli [53])
9.6 ×10⁷ /M: KA (Cell membrane [12])
4.19 ×10⁻⁵ /s: K (Cell membrane [10])
2: Ratio (Escherichia coli [46])
16 µM: MIC99 (Klebsiella pneumoniae [2]) | MIC99 (Acinetobacter baumannii [3]) | MIC99 (Acinetobacter baumannii [31]) | MIC99 (Acinetobacter baumannii [32])
6 to 7: selectivity ratio [40] | selectivity ratio [41]
> 100 µM: CMC [42]
2.39 ×10² /M: K (Cell membrane [11])
inactive: Activity (Escherichia coli [16]) | Activity (Escherichia coli [17])
4 µM: MIC99 (Escherichia coli [29]) | MIC99 (Escherichia coli [30]) | MIC99 (Acinetobacter baumannii [33]) | MIC99 (Acinetobacter baumannii [35]) | MIC99 (Klebsiella pneumoniae [38])
8 µM: MIC99 (Escherichia coli [1]) | MIC99 (Escherichia coli [26]) | MIC99 (Escherichia coli [27]) | MIC99 (Escherichia coli [28]) | MIC99 (Acinetobacter baumannii [34]) | MIC99 (Klebsiella pneumoniae [36]) | MIC99 (Klebsiella pneumoniae [37]) | MIC99 (Klebsiella pneumoniae [39])
3 um: Activity (Escherichia coli [48])
2.41 ×10⁴ /Ms: K (Cell membrane [7])
6 ×10⁻² /s: K (Cell membrane [8])
4.06 ×10⁵ /M: K (Cell membrane [9])
